We go through 36 compounds from ChEMBL document CHEMBL3244229, “Nonsteroidal antiinflammatory agents. 1. 5-Alkoxy-3-biphenylylacetic acids and related compounds as new potential antiinflammatory agenst” (J Med Chem, 1977).

Data set [1] can be described thus: Acute toxicity in ip dosed ddY mouse measured after 168 hrs. The format is organism-based. Conditions: in vivo. In outline: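 Male ddY mice, four per group, given a single ip injection; deaths assessed 168 h after dosing. LD50 calculated by the method of Weil.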
A further data set has as its system Rattus norvegicus. The experiment in a line: Antiinflammatory activity in Wistar rat assessed as inhibition of carrageenan-induced paw edema administered 30 mins prior challenge measured after 3 hrs. Format: functional. In outline:
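Rats were dosed orally. Thirty minutes later, 1% carrageenan was injected subcutaneously into the plantar surface of the hind paw, and paw volume was remeasured 3 h afterward. Percent inhibition came from comparing the volume increase against a control group. ED50 (dose giving 50% inhibition) was derived from least-squares probit response vs log dose regression.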
Background: In the carrageenan paw model, swelling and tenderness develop within hours.

The next data set has as its system Mus musculus. Description: Analgesic activity in ip dosed ddY mouse assessed as prevention of pseudoavoidance reflex co-administered with 5 mg/kg, sc morphine hydrochloride by tail pinch method. Format: functional. In outline:
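Groups of eight male ddY mice (25–30 g) got the compound ip as a suspension in 0.5% CMC, together with a threshold dose of morphine hydrochloride (5 mg/kg sc). The read-out was prevention of pseudoavoidance reflexes (biting, squeaking, looking backward) after tail pinching with forceps. ED50 was calculated by the Litchfield–Wilcoxon method.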

On to `COc1cc(C)cc(CC(=O)O)c1`, for which the LD50 at 168 h in data set [1] came to 673 mg/kg. Besides, the ED50 in the data set on Rattus norvegicus is above 100 mg/kg.

In turn, `COc1cc(CC(=O)NO)cc(-c2ccc(Cl)cc2)c1` gave an LD50 at 168 h in data set [1] above 1600 mg/kg. Moreover, the median effective dose (ED50) with Rattus norvegicus was above 100 mg/kg.

In data set [1], `O=C(O)Cc1cc(O)cc(-c2ccc(Cl)cc2)c1` showed an LD50 at 168 h of 141 mg/kg. For the same compound, the ED50 in the data set with Rattus norvegicus was above 100 mg/kg.

In the case of `COc1cc(C(=O)O)cc(-c2ccc(Cl)cc2)c1`, in data set [1], the LD50 at 168 h stood at 1130 mg/kg. Also, the ED50 in the data set with Rattus norvegicus is above 100 mg/kg.

Take `COc1cc(CC(=O)O)cc(-c2ccccc2Cl)c1`: the ED50 in the data set with Mus musculus came out at 195 mg/kg; with Rattus norvegicus, 39 mg/kg. The compound further registered an LD50 at 168 h in data set [1] of 252 mg/kg.

Take `COc1cc(CC(=O)O)cc(C(C)C)c1`: the LD50 at 168 h in data set [1] is 1600 mg/kg. Moreover, the ED50 with Rattus norvegicus was above 100 mg/kg.

In data set [1], `CCCCOc1cc(CC(=O)O)cc(-c2ccc(Cl)cc2)c1` displayed an LD50 at 168 h of 237 mg/kg. Also, the ED50 in the data set on Rattus norvegicus is above 100 mg/kg.

In data set [1], `CCOC(=O)Cc1cc(OC)cc(-c2ccc(Cl)cc2)c1` displayed a median lethal dose (LD50) at 168 h of 1130 mg/kg. Also, the ED50 in the data set on Rattus norvegicus turned out to be 29 mg/kg.

Compound `CC(C)COc1cc(CC(=O)O)cc(-c2ccc(Cl)cc2)c1` yielded a 50% lethal dose (LD50) at 168 h in data set [1] of 139 mg/kg. Also, the ED50 in the data set with Rattus norvegicus is above 100 mg/kg.

Take `COc1ccc(-c2cc(CC(=O)O)cc(OC)c2)cc1`: the ED50 in the data set with Mus musculus is 165 mg/kg; with Rattus norvegicus it was above 100 mg/kg. Also, the LD50 at 168 h in data set [1] is 636 mg/kg.

`CCCCOc1cc(C)cc(CC(=O)O)c1`: the LD50 at 168 h in data set [1] stood at 673 mg/kg. In addition, in the data set with Rattus norvegicus, the ED50 is above 100 mg/kg.

Consider `CCOc1cc(CC(=O)O)cc(-c2ccccc2)c1`, for which the LD50 at 168 h in data set [1] is 400 mg/kg. In addition, the ED50 with Rattus norvegicus was above 100 mg/kg.

Consider `COc1cc(CC(N)=O)cc(-c2ccc(Cl)cc2)c1`, for which the LD50 at 168 h in data set [1] is above 1600 mg/kg. Besides, the ED50 in the data set with Rattus norvegicus is above 100 mg/kg.

The compound `COc1cc(CC(=O)O)cc(-c2ccccc2)c1` returned an LD50 at 168 h in data set [1] of 566 mg/kg. Moreover, in the data set with Rattus norvegicus, the ED50 came out at 60 mg/kg.

In data set [1], `COc1cc(CC(=O)O)cc(-c2ccc(C)cc2)c1` returned an LD50 at 168 h of 566 mg/kg. Besides, the ED50 with Rattus norvegicus was above 100 mg/kg.

The compound `COC(=O)Cc1cc(O)cc(-c2ccc(Cl)cc2)c1` yielded an LD50 at 168 h in data set [1] above 1600 mg/kg. Besides, the ED50 in the data set on Rattus norvegicus is above 100 mg/kg.

In turn, `Cc1cc(CC(=O)O)cc(OCC(C)C)c1` came in with an LD50 at 168 h in data set [1] of 1000 mg/kg. Moreover, the ED50 with Rattus norvegicus was above 100 mg/kg.

As to `CCCOc1cc(CC(=O)O)cc(-c2ccccc2)c1`, the 50% lethal dose (LD50) at 168 h in data set [1] worked out at 475 mg/kg. Also, the 50% effective dose (ED50) with Rattus norvegicus was above 100 mg/kg.

On to `CC(C)COc1cc(CC(=O)O)cc(-c2ccccc2)c1`, for which the LD50 at 168 h in data set [1] stood at 566 mg/kg. For the same compound, the ED50 in the data set on Rattus norvegicus is above 100 mg/kg.

Compound `CCOc1cc(CC(=O)O)cc(-c2ccc(Cl)cc2)c1` registered an LD50 at 168 h in data set [1] of 284 mg/kg. For the same compound, the ED50 in the data set with Rattus norvegicus stood at 51 mg/kg.

In data set [1], `COc1cccc(CC(=O)O)c1` showed an LD50 at 168 h of 504 mg/kg. Further, the ED50 in the data set with Rattus norvegicus is above 100 mg/kg.

On to `COC(=O)Cc1cc(OC(C)=O)cc(-c2ccc(Cl)cc2)c1`, for which, in data set [1], the 50% lethal dose (LD50) at 168 h is above 1600 mg/kg. Further, in the data set on Rattus norvegicus, the ED50 is above 100 mg/kg.

For the compound `COc1cc(CC(=O)O)cc(C2CCCCC2)c1`, the LD50 at 168 h in data set [1] was found to be 564 mg/kg. The ED50 in the data set on Rattus norvegicus was above 100 mg/kg.

As for `COc1cc(CC(=O)O)cc(-c2ccc(Cl)cc2)c1`, the ED50 in the data set with Mus musculus was found to be 38 mg/kg; with Rattus norvegicus, 11 mg/kg. Also, the LD50 at 168 h in data set [1] amounted to 570 mg/kg.

In data set [1], `COc1cc(CC(=O)O)cc(-c2ccc(Cl)cc2Cl)c1` returned an LD50 at 168 h of 336 mg/kg. Moreover, the ED50 in the data set with Rattus norvegicus stood at 70 mg/kg.

For `CCCCOc1cc(CC(=O)O)cc(-c2ccccc2)c1`, the LD50 at 168 h in data set [1] is above 1600 mg/kg. The median effective dose (ED50) with Rattus norvegicus was above 100 mg/kg.

`CC(C)Cc1ccc(C(C)C(=O)O)cc1` (stereo unspecified) [IBUPROFEN]: the ED50 worked out at 69 mg/kg with Mus musculus and 25 mg/kg in the data set on Rattus norvegicus. For the same compound, the LD50 at 168 h in data set [1] is 336 mg/kg.

On to `CCCCCOc1cc(CC(=O)O)cc(-c2ccccc2)c1`, for which the LD50 at 168 h in data set [1] was determined as 1130 mg/kg. Also, the ED50 with Rattus norvegicus is above 100 mg/kg.

Consider `COc1cc(CCO)cc(-c2ccc(Cl)cc2)c1`, for which the LD50 at 168 h in data set [1] stood at 673 mg/kg. Also, in the data set with Rattus norvegicus, the ED50 was found to be 47 mg/kg.

Take `CCOC(=O)Cc1cc(O)cc(-c2ccc(Cl)cc2)c1`: in data set [1], the LD50 at 168 h is above 1600 mg/kg. Also, in the data set with Rattus norvegicus, the ED50 was above 100 mg/kg.

The compound `CCCCCOc1cc(CC(=O)O)cc(-c2ccc(Cl)cc2)c1` had a 50% lethal dose (LD50) at 168 h in data set [1] of 475 mg/kg. For the same compound, the ED50 in the data set on Rattus norvegicus was above 100 mg/kg.

On to `COc1cc(CC(=O)O)cc(-c2ccc(F)cc2)c1`, for which the LD50 at 168 h in data set [1] was determined as 565 mg/kg. Moreover, the ED50 in the data set with Rattus norvegicus was 50 mg/kg.

In data set [1], `CCCOc1cc(CC(=O)O)cc(-c2ccc(Cl)cc2)c1` gave an LD50 at 168 h of 400 mg/kg. For the same compound, in the data set with Rattus norvegicus, the ED50 was found to be 97 mg/kg.

On to `COC(=O)Cc1cc(OS(C)(=O)=O)cc(-c2ccc(Cl)cc2)c1`, for which, in data set [1], the LD50 at 168 h amounted to 1130 mg/kg. In addition, in the data set on Rattus norvegicus, the ED50 was above 100 mg/kg.

Compound `COc1cc(CCC(=O)O)cc(-c2ccc(Cl)cc2)c1` yielded an LD50 at 168 h in data set [1] of 284 mg/kg. The ED50 in the data set on Rattus norvegicus was above 100 mg/kg.

Turning to `COC(=O)Cc1cc(OC)cc(-c2ccc(Cl)cc2)c1`, the LD50 at 168 h in data set [1] amounted to 1600 mg/kg. In the data set with Rattus norvegicus, the median effective dose (ED50) stood at 35 mg/kg.

As a reminder, the LD50 is the dose at which mortality reaches 50%. As usually defined, the ED50 is the dose at which the effect has come halfway, by size or by number of responders.
